Structures are written as SMILES.

A short description of series [1]: Permeability from apical side to basolateral side in human Caco2 cells. The settings on record: Caco-2, read-out: permeability. The class given is ADME, cell-based.
Series [2] is described as follows: AUC in rat. Details: concentration or dose not given beside the values. The settings on record: in vivo. The format is ADME.
Series [3] deals with Disintegrin and metalloproteinase domain-containing protein 17 (Homo sapiens, UniProt P78536). Description: Inhibition of catalytic domain TACE (unknown origin) by FRET assay.
Sequence of Disintegrin and metalloproteinase domain-containing protein 17 (P78536 whole entry, the tested form may be a part): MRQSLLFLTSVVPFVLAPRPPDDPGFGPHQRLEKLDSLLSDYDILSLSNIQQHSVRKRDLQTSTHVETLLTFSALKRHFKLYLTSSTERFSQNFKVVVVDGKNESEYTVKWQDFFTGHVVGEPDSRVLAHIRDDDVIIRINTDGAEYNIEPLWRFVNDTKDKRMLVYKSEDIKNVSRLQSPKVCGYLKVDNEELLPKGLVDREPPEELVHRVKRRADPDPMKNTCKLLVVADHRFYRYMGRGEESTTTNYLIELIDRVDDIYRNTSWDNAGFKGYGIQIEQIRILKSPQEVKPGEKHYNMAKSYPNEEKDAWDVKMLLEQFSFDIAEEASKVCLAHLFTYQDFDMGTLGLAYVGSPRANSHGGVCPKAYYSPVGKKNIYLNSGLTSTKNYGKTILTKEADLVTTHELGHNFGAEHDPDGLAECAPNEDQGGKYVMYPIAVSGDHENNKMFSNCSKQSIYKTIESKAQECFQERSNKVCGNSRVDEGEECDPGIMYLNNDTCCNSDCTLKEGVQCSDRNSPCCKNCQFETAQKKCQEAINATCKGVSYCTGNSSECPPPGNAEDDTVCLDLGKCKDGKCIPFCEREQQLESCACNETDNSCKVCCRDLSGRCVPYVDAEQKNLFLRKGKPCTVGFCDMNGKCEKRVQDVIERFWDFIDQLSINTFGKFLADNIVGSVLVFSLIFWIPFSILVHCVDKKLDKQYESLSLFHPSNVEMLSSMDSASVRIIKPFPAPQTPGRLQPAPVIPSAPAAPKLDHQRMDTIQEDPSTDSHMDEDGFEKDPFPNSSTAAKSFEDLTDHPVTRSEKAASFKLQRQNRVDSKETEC
For series [4], the system named is Blood. Put plainly: Antiinflammatory activity in human whole blood assessed as inhibition of LPS-induced TNF-alpha release preincubated for 1 hr followed by LPS addition after 3.5 hrs by ELISA method. The format is functional. (In general: In an ELISA, binding on a coated surface is turned into a signal by an enzyme label.)
The nature of series [5]: Oral bioavailability in rat at 10 mg/kg. The class given is ADME, organism-based. The conditions noted are these: in vivo. In outline:
(§1)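 Oral dosing of rats, dogs and monkeys, with compounds given as Na+ or HCl salts in a 0.4% HPMC formulation. Doses were 10 mg/kg in rat, 2 or 3 mg/kg in dog, and 3 or 10 mg/kg in monkey. Plasma exposure was reported as AUC in µM·h, and oral bioavailability as F%.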

The nature of series [6]: AUC in rat at 10 mg/kg, po. The settings on record: in vivo. The class given is ADME, organism-based. The procedure, abridged: as §1
Series [7] can be described thus: AUC in monkey at 3 mg/kg, po. The class given is ADME, organism-based, Macaca mulatta. The conditions noted are these: rhesus monkey, in vivo. The procedure, abridged:
as §1

Series [8] can be described thus: AUC in dog at 2 mg/kg, po. The format is ADME, organism-based, Canis lupus familiaris. The conditions noted are these: in vivo. The procedure, abridged:
as §1

For the compound `COc1ccc2c(c1)C(=O)N(C[C@@]1(C#Cc3cccnc3)NC(=O)NC1=O)C2`, in series [1], the Papp A→B is 1.6 ×10⁻⁶ cm/s.
`COc1ccc2c(c1)C(=O)N(C[C@@]1(c3cc4nc(N(c5cn[nH]c5)C5CCN(C)CC5)ccc4o3)NC(=O)NC1=O)C2`: in series [1], the Papp A→B worked out at 0.1 ×10⁻⁶ cm/s. In series [2], the AUC – broadly, concentration integrated over time – is 0.06 µM·h. For the same compound, the Ki (in general, the dissociation constant of the complex between target and ligand, obtained from inhibition or displacement) in series [3] was 1 nM.
In the case of `COc1ccc2c(c1)C(=O)N(C[C@@]1(c3cc4cnc(C)cc4o3)NC(=O)NC1=O)C2`, the Papp A→B in series [1] came to 2.05 ×10⁻⁶ cm/s. For the same compound, the AUC in series [2] was determined as 19.1 µM·h. Also, in series [3], the affinity corresponds to a Ki of 0.4 nM. Besides, the IC50 – broadly, the concentration needed to halve the response being measured – in series [4] was 350 nM.
Regarding `COc1ccc2c(c1)C(=O)N(C[C@@]1(c3cc4cncc(N)c4o3)NC(=O)NC1=O)C2`, in series [2], the AUC is 0.1 µM·h. The same compound registered a Ki in series [3] of 0.4 nM. In addition, the IC50 in series [4] was 310 nM.
`COc1ccc2c(c1)C(=O)N(C[C@@]1(c3cc4cccnc4o3)NC(=O)NC1=O)C2`: in series [2], the AUC was found to be 34 µM·h. Further, the Ki in series [3] was 0.7 nM. The IC50 in series [4] came out at 590 nM.
In series [2], `COc1ccc2c(c1)C(=O)N(C[C@@]1(c3cc4cnc(C(F)(F)F)cc4o3)NC(=O)NC1=O)C2` had an exposure (AUC) of 19.3 µM·h. The Ki in series [3] amounted to 0.5 nM. The half-inhibitory concentration (IC50) in series [4] stood at 1620 nM.
For the compound `COc1ccc2c(c1F)C(=O)N(C[C@@]1(c3cc4nc(N5CCC(N(C)C)CC5)ccc4o3)NC(=O)NC1=O)C2`, the AUC in series [2] was 0.04 µM·h. Further, in series [4], the IC50 came to 76 nM.
With `COc1ccc2c(c1)C(=O)N(C[C@@]1(c3cn4ccccc4n3)NC(=O)NC1=O)C2`, the Ki in series [3] came out at 1.4 nM. The concentration for half-maximal inhibition (IC50) in series [4] turned out to be 1480 nM.
Regarding `COc1ccc2c(c1F)C(=O)N(C[C@@]1(c3cc4cnc(C)cc4o3)NC(=O)NC1=O)C2`, the bioavailability – broadly, dose-corrected exposure relative to a reference, in per cent – in series [5] came out at 11%. For the same compound, the AUC is 13.4 µM·h in series [6], 26.3 µM·h in series [2], 1.5 µM·h in series [7] and 13.5 µM·h in series [8]. Moreover, the affinity in series [3] corresponds to a Ki of 0.4 nM. In addition, the half-inhibitory concentration (IC50) in series [4] came out at 210 nM.
For `COc1ccc2c(c1)C(=O)N(C[C@@]1(c3cc4ncccc4[nH]3)NC(=O)NC1=O)C2`, the affinity in series [3], expressed as Ki, was 3.6 nM. Besides, the IC50 in series [4] was found to be 2970 nM.
In turn, `COc1ccc2c(c1)C(=O)N(C[C@@]1(c3cc4c(C)nc(C)cc4o3)NC(=O)NC1=O)C2` returned an AUC in series [2] of 4.2 µM·h. Also, in series [3], the Ki came to 0.5 nM. In series [4], the IC50 came to 680 nM.
In series [2], `COc1ccc2c(c1)C(=O)N(C[C@@]1(c3cc4nc(-n5cccn5)ccc4o3)NC(=O)NC1=O)C2` gave an AUC of 21 µM·h. In series [3], the Ki was found to be 0.4 nM. Further, the IC50 in series [4] came out at 1370 nM.
In the same order, the values of `COc1ccc2c(c1)C(=O)N(C[C@@]1(c3cc4c(C#N)nccc4o3)NC(=O)NC1=O)C2` are 0.5 µM·h, 0.7 nM and 1240 nM.
The compound `COc1ccc2c(c1)C(=O)N(C[C@@]1(c3cc4cncnc4o3)NC(=O)NC1=O)C2` yielded an AUC in series [2] of 2.2 µM·h. The affinity in series [3] corresponds to a Ki of 1.6 nM. In addition, the IC50 in series [4] was found to be 770 nM.
As to `CNC(=O)c1cnc2cc([C@]3(CN4Cc5ccc(OC)cc5C4=O)NC(=O)NC3=O)oc2c1`, the Ki in series [3] was found to be 0.9 nM.
`COc1ccc2c(c1)C(=O)N(C[C@@]1(c3cc4c(-c5cn[nH]c5)nccc4o3)NC(=O)NC1=O)C2` returned a Ki in series [3] of 0.2 nM. Moreover, in series [4], the IC50 worked out at 150 nM.
In series [2], `COc1ccc2c(c1)C(=O)N(C[C@@]1(c3cc4nc(N)ccc4o3)NC(=O)NC1=O)C2` returned an AUC of 0.4 µM·h. This compound also yielded a Ki in series [3] of 0.5 nM. In addition, the IC50 in series [4] stood at 187 nM.
Compound `COc1ccc2c(c1)C(=O)N(C[C@@]1(c3cc4cnc(N5CCNC5=O)cc4o3)NC(=O)NC1=O)C2` yielded an AUC in series [2] of 1.2 µM·h. Besides, the Ki in series [3] worked out at 1.8 nM. Further, the IC50 in series [4] worked out at 210 nM.
Take `COc1ccc2c(c1)C(=O)N(C[C@@]1(c3cc4nc(N(c5cn[nH]c5)C5CCNCC5)ccc4o3)NC(=O)NC1=O)C2`: in series [1], the Papp A→B came to 0.22 ×10⁻⁶ cm/s. Moreover, affinity in series [3] was put at a Ki of 0.4 nM. Also, the IC50 in series [4] is 93 nM.
`COc1ccc2c(c1)C(=O)N(C[C@@]1(c3cc4cncc(C)c4o3)NC(=O)NC1=O)C2` yielded an AUC in series [2] of 8.7 µM·h. The compound also gave a Ki in series [3] of 0.5 nM. Further, the IC50 in series [4] came out at 760 nM.
In the same order, the values of `COc1ccc2c(c1)C(=O)N(C[C@@]1(c3cc4ccccc4o3)NC(=O)NC1=O)C2` are 0.2 µM·h, 0.3 nM and 2310 nM.
With `COc1ccc2c(c1F)C(=O)N(C[C@@]1(c3cc4nc(N5CC(=O)NC5=O)c(F)cc4o3)NC(=O)NC1=O)C2`, the AUC in series [2] was 3.2 µM·h. Besides, the Ki in series [3] turned out to be 0.4 nM.
`COc1ccc2c(c1)C(=O)N(C[C@@]1(c3cn4ccsc4n3)NC(=O)NC1=O)C2` gave an AUC in series [2] of 2.2 µM·h. The compound further had a Ki in series [3] of 1.3 nM. In addition, the IC50 in series [4] was 540 nM.
`COc1ccc2c(c1)C(=O)N(C[C@@]1(c3cc4cncc(F)c4o3)NC(=O)NC1=O)C2` gave an AUC in series [2] of 2.7 µM·h. In series [3], this compound showed a Ki of 2 nM. Moreover, the IC50 in series [4] was found to be 1090 nM.
`COc1ccc2c(c1)C(=O)N(C[C@@]1(c3cn4cccnc4n3)NC(=O)NC1=O)C2`: the AUC in series [2] was determined as 3.2 µM·h. This compound also displayed an inhibition constant (Ki) in series [3] of 1.9 nM. In addition, in series [4], the IC50 is 710 nM.
Turning to `COc1ccc2c(c1)C(=O)N(C[C@@]1(c3cc4c(O)nccc4o3)NC(=O)NC1=O)C2`, the affinity in series [3] corresponds to a Ki of 0.2 nM. For the same compound, the IC50 in series [4] was 250 nM.
`COc1ccc2c(c1F)C(=O)N(C[C@@]1(c3cc4nc(N5CCNC(=O)C5)ccc4o3)NC(=O)NC1=O)C2` came in with an AUC in series [2] of 0.1 µM·h. The Ki in series [3] came to 0.6 nM.
Turning to `COc1ccc2c(c1F)C(=O)N(C[C@@]1(c3cc4nc(C)c(-c5ccc(N)nc5)cc4o3)NC(=O)NC1=O)C2`, the IC50 in series [4] amounted to 308 nM.
In turn, `COc1ccc2c(c1)C(=O)N(C[C@@]1(c3cc4c(N5CCNCC5)nccc4o3)NC(=O)NC1=O)C2` yielded a Ki in series [3] of 2.5 nM. In series [4], the IC50 is 230 nM.
For `COc1ccc2c(c1)C(=O)N(C[C@@]1(c3cc4nc(-c5cn[nH]c5)ccc4o3)NC(=O)NC1=O)C2`, the AUC in series [2] stood at 0.1 µM·h. Besides, the Ki in series [3] was found to be 0.5 nM. For the same compound, the IC50 in series [4] turned out to be 99 nM.
Consider `COc1ccc2c(c1)C(=O)N(C[C@@]1(c3cc4c(C(F)(F)F)nccc4o3)NC(=O)NC1=O)C2`, for which, in series [3], affinity was put at a Ki of 0.4 nM. Besides, in series [4], the IC50 stood at 1070 nM.

These data come from ChEMBL document CHEMBL4020802, “Fused bi-heteroaryl substituted hydantoin compounds as TACE inhibitors” (Bioorg Med Chem Lett, 2017).
